Results: ChEMBL document CHEMBL1152428 (Bioorg Med Chem, 2009)
pIC50: −log10 of the molar value. Active and inactive are the calls of the source. The calls are words filed in the database; no cut-off is given here.

Columns and labels:
[1] = Inhibition of Marthasterias glacialis CDK1/cyclin B after 30 mins by scintillation counting
[2] = target: Cyclin-dependent kinase 5/CDK5 activator 1 (Homo sapiens, UniProt Q00535); assay: Inhibition of GST-fused recombinant CDK5/p25 expressed in Escherichia coli after 30 mins by scintillation counting
[3] = target: Glycogen synthase kinase-3 (Sus scrofa, UniProt B2LUN4+I6LNT8); assay: Inhibition of pig brain GSK3alpha/beta after 30 mins by scintillation counting
[4] = target: Cyclin-dependent protein kinase PHO85 (Saccharomyces cerevisiae S288c) (UniProt P17157); assay: Inhibition of Saccharomyces cerevisiae YRP1 Pho85 assessed as induction of nuclear localization of GFP-tagged transcription factor Pho4 at 250 uM after 3 hrs by fluorescence microscopy
Procedure, shortened: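 The drug-sensitized strain YRP1 (snq2Δ pdr5Δ erg6Δ) carried a Pho4-GFP plasmid. Cells were grown overnight without uracil, diluted to OD600 0.5 and treated with 250 µM drug, with methanol as vehicle. After 3 h, GFP localization was examined by fluorescence microscopy (excitation 455–495 nm).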

[5] = target: Cyclin-dependent kinase 1 (Saccharomyces cerevisiae S288c, UniProt P00546); assay: Inhibition of hemagglutininin-tagged Saccharomyces cerevisiae MNY629 Cdc28/Clb2
Procedure, shortened: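 Cdc28/Clb2-HA was immunoprecipitated from strain MNY629 extracts with anti-HA and protein A/G agarose. Kinase reactions ran 30 min at 30 °C with histone H1, 15 µmol/l [γ-33P]ATP (stock) and varying drug concentrations in buffer C (25 mM MOPS pH 7.2, 15 mM MgCl2, 5 mM EGTA, 1 mM DTT, phosphatase inhibitors). Products were spotted on P81 paper, washed in 1% phosphoric acid and counted by scintillation. IC50 was taken from the dose–response curve.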

[6] = test system: Saccharomyces cerevisiae; assay: Growth inhibition of drug-sensitized Saccharomyces cerevisiae YRP1 assessed as growth deffect; format: functional, organism-based
Procedure, shortened: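 Growth defect of the drug-sensitized YRP1 strain (snq2Δ pdr5Δ erg6Δ) was scored on agar plates by halo assay.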

[7] = Inhibition of histidine6-tagged Plasmodium falciparum recombinant GSK3 expressed in Escherichia coli by scintillation counting
[8] = target: Cyclin-dependent kinase 1 (Saccharomyces cerevisiae S288c) (UniProt P00546); assay: Binding affinity to Saccharomyces cerevisiae Cdc28
Procedure, shortened: (§1)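 Budding yeast grown to OD600 ~2 were lysed under 2.5 kbar pressure in breaking buffer (25 mM Tris pH 7.4, 100 mM NaCl, 0.2% Triton X100, phosphatase and protease inhibitors) and clarified. The lysate was incubated with Sepharose matrices carrying linker-attached drug (3 µmol/ml resin), methyl control or ethanolamine-blocked beads. Bound proteins were eluted in Laemmli buffer and analysed by SDS–PAGE with silver staining or western blot.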

[9] = target: Cyclin-dependent protein kinase PHO85 (Saccharomyces cerevisiae S288c) (UniProt P17157); assay: Binding affinity to Saccharomyces cerevisiae Pho85; procedure, shortened: as §1

Sequence of Cyclin-dependent kinase 5/CDK5 activator 1 (Q00535 whole entry, the tested form may be a part): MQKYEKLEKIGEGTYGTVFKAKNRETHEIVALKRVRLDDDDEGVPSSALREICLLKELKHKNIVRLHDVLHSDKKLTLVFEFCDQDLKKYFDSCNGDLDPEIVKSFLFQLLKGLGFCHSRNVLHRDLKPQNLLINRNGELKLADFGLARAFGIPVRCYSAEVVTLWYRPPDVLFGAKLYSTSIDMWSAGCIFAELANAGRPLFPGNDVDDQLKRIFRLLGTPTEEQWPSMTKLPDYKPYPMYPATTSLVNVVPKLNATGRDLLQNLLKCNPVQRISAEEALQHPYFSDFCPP
Sequence of Cyclin-dependent kinase 5/CDK5 activator 1 (Q15078 whole entry, further chain, the tested form may be a part): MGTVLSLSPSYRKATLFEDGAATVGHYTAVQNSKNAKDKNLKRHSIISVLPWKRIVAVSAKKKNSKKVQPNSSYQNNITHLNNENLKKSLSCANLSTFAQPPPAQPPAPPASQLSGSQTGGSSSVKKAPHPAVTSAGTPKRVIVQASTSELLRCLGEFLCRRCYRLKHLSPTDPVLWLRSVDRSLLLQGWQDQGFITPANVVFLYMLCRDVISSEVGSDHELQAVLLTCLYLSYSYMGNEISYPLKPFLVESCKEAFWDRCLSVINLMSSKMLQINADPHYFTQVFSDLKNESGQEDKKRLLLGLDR
Sequence of Cyclin-dependent kinase 1 (P00546 whole entry): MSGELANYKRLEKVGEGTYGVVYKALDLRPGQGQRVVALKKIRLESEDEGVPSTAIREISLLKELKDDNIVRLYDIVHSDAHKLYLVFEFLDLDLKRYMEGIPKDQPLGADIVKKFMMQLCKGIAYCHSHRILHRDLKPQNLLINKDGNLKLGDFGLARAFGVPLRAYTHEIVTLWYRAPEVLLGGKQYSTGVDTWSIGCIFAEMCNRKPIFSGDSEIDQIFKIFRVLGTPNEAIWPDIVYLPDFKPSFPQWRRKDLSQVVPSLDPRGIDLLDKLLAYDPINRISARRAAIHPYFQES
Sequence of Cyclin-dependent protein kinase PHO85 (Saccharomyces cerevisiae S288c) (P17157 whole entry): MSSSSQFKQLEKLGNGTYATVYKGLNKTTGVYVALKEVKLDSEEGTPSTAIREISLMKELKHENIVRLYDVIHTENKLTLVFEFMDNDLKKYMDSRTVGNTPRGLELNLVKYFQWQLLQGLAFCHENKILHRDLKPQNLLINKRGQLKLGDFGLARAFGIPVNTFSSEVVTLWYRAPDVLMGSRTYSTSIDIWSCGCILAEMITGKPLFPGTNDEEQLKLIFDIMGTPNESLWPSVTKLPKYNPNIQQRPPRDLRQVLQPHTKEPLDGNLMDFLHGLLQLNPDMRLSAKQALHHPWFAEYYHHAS
Sequence of Cyclin-dependent kinase 1 (Saccharomyces cerevisiae S288c) (P00546 2-298 limits assumed): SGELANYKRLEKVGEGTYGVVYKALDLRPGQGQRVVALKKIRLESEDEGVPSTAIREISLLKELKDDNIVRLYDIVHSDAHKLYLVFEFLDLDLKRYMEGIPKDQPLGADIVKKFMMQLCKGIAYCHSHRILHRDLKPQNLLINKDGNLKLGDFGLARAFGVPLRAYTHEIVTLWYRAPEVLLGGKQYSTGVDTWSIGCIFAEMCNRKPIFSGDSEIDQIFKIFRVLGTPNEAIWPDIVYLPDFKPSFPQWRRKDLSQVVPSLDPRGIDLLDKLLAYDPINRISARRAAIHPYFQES

Compound	pIC50 [1]	pIC50 [2]	IC50 [3] [µM]	Activity [4]	pIC50 [5]	growth inhibition (GI) [6]	pIC50 [7]	Activity [8]	Activity [9]
CCCCc1c(-c2ccc(OCCOCCOCCN)cc2)n(C)c2nccnc12	4.00	4.30	45						
CCCCc1c(-c2ccc(O)c(-c3cn(CCOCCOCCN)nn3)c2)[nH]c2nccnc12	5.17	< 5.00	5.8						
CCCCc1c(-c2ccc(OCCOCCOCCN)cc2)[nH]c2nccnc12	6.64	6.18	0.34						
CCCCc1c(-c2ccc(O)c(-c3cn(CCOCCOCCN)nn3)c2)n(C)c2nccnc12	< 5.00	< 5.00	> 10						
CCCCc1c(-c2ccc(O)cc2)[nH]c2nccnc12 [ALOISINE A]			0.65	Active	5.60	inactive	5.26		
CCCCc1c(-c2ccc(O)cc2)n(C)c2nccnc12 [N-METHYL-ALOISINE A]	3.85	3.80	> 200		< 4.48		< 4.00	inactive	inactive
